Reference: ChEMBL document CHEMBL1123553, “Synthesis and antimalarial and antitumor effects of 2-amino-4-(hydrazino and hydroxyamino)-6-[(aryl)thio]quinazolines” (1987)

Columns and labels:
Type in all cases: functional
L1210 [1] = experiment: Anti tumor activity against L1210 leukemia in tissue culture and the molar concentration required to reduce the number of L1210 cells; conditions: Mus musculus, L1210, read-out: ID50
Procedure, shortened: (§1)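 L1210 leukemia cells in tissue culture were incubated with the test drug for 2 days and the cell number was then assessed. ID50 is the molar drug concentration that reduces the number of L1210 cells by 50%.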

Mus musculus [2] = experiment: Antimalarial activity against Plasmodium berghei strain in mice (Mus musculus) by parentral route and change in mean survival time in days was determined at 40 mg/kg subcutaneous dose
Procedure, shortened: (§2)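 Normal drug-sensitive P. berghei strain in mice. Test agents dissolved or suspended in peanut oil and given as a single sc dose 72 h postinfection, five mice per dose group. ΔMST = mean survival time of treated mice minus that of controls (days). 60-day survivors are excluded from the treated mean and scored as cured. Minimum active response is a 100% increase in MSTT.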

Mus musculus [3] = experiment: Antimalarial activity against Plasmodium berghei strain in mice (Mus musculus) by parentral route and change in mean survival time in days was determined at 320 mg/kg subcutaneous dose; procedure, shortened: as §2
Mus musculus [4] = experiment: Antimalarial activity against Plasmodium berghei strain in mice (Mus musculus) by parentral route and change in mean survival time in days was determined at 80 mg/kg subcutaneous dose; procedure, shortened: as §2
Mus musculus [5] = experiment: Antimalarial activity against Plasmodium berghei strain in mice (Mus musculus) by parentral route and change in mean survival time in days was determined at 160 mg/kg subcutaneous dose; procedure, shortened: as §2
Mus musculus [6] = experiment: Antimalarial activity against Plasmodium berghei strain in mice (Mus musculus) by parentral route and change in mean survival time in days was determined at 640 mg/kg subcutaneous dose; procedure, shortened: as §2
L1210 [7] = experiment: Anti tumor activity against L1210 leukemia in tissue culture and the molar concentration required to reduce the number of L1210 cells by 50% was determined.; conditions: Mus musculus, L1210, read-out: ID50; procedure, shortened: as §1

SMILES	IC50 (L1210 [1]) [µM]	Delta MST (Mus musculus [2]) [days]	Delta MST (Mus musculus [3]) [days]	Delta MST (Mus musculus [4]) [days]	Delta MST (Mus musculus [5]) [days]	Delta MST (Mus musculus [6]) [days]	IC50 (L1210 [7]) [µM]
Nc1nc(N)c2cc(S(=O)(=O)c3ccc4ccccc4c3)ccc2n1	0.11	–	–	–	–	–	–
CONc1nc(N)nc2ccc(S(=O)(=O)c3ccc4ccccc4c3)cc12	–	3.9	12.7	5.7	9.1	–	–
NNc1nc(N)nc2ccc(Sc3cccc(C(F)(F)F)c3)cc12	–	0.5	11.9	3.1	6.9	15.7	–
Nc1nc(NO)c2cc(S(=O)(=O)c3ccc4ccccc4c3)ccc2n1	–	6.1	14.1	8.9	11.1	15.3	–
NNc1nc(N)nc2ccc(S(=O)(=O)c3ccc4ccccc4c3)cc12	–	0.5	3.5	1.3	2.3	4.5	–
CONc1nc(N)nc2ccc(Sc3cccc(C(F)(F)F)c3)cc12	–	5.7	–	6.9	9.7	–	24
CN(N)c1nc(N)nc2ccc(S(=O)(=O)c3ccc4ccccc4c3)cc12	–	0.5	7.1	2.3	4.3	10.7	–
ONc1nc(NO)c2cc(Sc3cccc(C(F)(F)F)c3)ccc2n1	–	1.7	10.7	3.1	9.7	–	–
CN(N)c1nc(N)nc2ccc(Sc3cccc(C(F)(F)F)c3)cc12	–	5.7	–	8.9	12.3	–	–
Nc1nc(NO)c2cc(Sc3cccc(C(F)(F)F)c3)ccc2n1	–	3.5	10.3	5.1	8.1	–	–
O=S(=O)(c1ccc2ccccc2c1)c1ccc2nc(NO)nc(NO)c2c1	–	1.1	8.1	3.3	5.9	10.7	–
